Source: publication PMC9643279 (Acta Pharmaceutica Sinica. B, 2022)
Values belong to the molecule of their own block, whether it stands above or below them.

Columns and labels:
[1] = tested on: LPS-induced IL-1β, IL-6, TNFα; conditions: cited from earlier work; for pro-inflammatory cytokine production: PKM2-targeted compounds
[2] = target: T1, PGK1 (Homo sapiens, UniProt P00558); assay: Steady-state kinetic assay in the presence of gradient compound concentrations; type: biochemical
T1 sequence (P00558 1-417): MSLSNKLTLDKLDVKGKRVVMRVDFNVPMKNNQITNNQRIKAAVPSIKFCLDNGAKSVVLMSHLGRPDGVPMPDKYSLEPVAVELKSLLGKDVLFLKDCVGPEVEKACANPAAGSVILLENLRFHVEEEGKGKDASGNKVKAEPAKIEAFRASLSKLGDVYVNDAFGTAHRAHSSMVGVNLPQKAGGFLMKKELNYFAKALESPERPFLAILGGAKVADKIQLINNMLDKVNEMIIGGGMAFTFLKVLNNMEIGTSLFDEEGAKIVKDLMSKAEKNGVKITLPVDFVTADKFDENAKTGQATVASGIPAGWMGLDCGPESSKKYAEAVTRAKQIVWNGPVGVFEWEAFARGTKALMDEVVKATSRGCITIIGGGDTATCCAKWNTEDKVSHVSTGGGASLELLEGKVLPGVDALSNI

[3] = target: T1, PGK1; assay: PGK1 and GAPDH coupled enzyme assay, IC50 determination; type: biochemical
Procedure, shortened: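 His-tagged PGK1 was expressed from pET28a in E. coli BL21(DE3) pLysS (0.4 mmol/L IPTG, 3 h) and nickel-purified. PGK1 at 0.4 nmol/L was preincubated with test compound (DMSO, various concentrations) for 10 min at room temperature with shaking. OD340 was read every 15 s for 15 min at 37 °C; V0 came from the first 3 min, and inhibition was expressed as % of the DMSO V0.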

[4] = target: T1, PGK1; assay: Protein thermal shift assay; type: binding; conditions: Figs. S1I-J
Procedure, shortened: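 Recombinant PGK1 at 3 μmol/L was mixed with 5× SYPRO Orange and test compound or DMSO in 20 μL of 50 mmol/L HEPES pH 7.4, 150 mmol/L NaCl, 1 mmol/L DTT. Fluorescence was followed during thermal melting in a real-time PCR instrument, and Tm was derived with the instrument's thermal-shift software.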

[5] = tested on: PGK1; conditions: read-out: IC50 (reported); reported as a PGK1 inhibitor; cited from earlier work

Compound: OCC1OC(O)CC(O)C1O (stereo not shown) [Compound 2-DG]
- LPS-induced IL-1β ([1]; previous studies): blocks
- transcription of IL-6 and TNFα ([1]; previous studies): unaffected

Compound: Nc1cccc(S(=O)(=O)N2CCCN(S(=O)(=O)c3ccc4c(c3)OCCO4)CC2)c1 [DASA-58]
- pro-inflammatory cytokine production [1]: only inhibit IL-1β production

- Ki ([2]; Ki, ATP competitive, varying ATP, saturating 3-PG, competitive model): 2590 ± 10 nM
- mode of inhibition versus ATP ([2]; Km of ATP increases, Vmax unchanged): ATP competitive inhibitor
- mode of inhibition versus 3-PG ([2]; Vmax decreases, Km of 3-PG unchanged): noncompetitive inhibition
- IC50 [3]: 2.3 µM
- PGK1 thermal stability [4]: stabilized
Compound: CCOC(=O)c1nc2cc(Cl)c(Cl)cc2nc1N1CCCN(C(=O)CC)CC1 [LTP-10, ethyl 6,7-dichloro-3-(4-propionyl-1,4-diazepan-1-yl)quinoxaline-2-carboxylate]

- IC50 [3]: 25.2 µM
Compound: CN(C)C(=O)CCSC(SCCC(=O)O)c1cccc(/C=C/c2ccc3ccc(Cl)cc3n2)c1 (stereo not shown) [MK-571]

Compound: Cn1c2cc([S+](C)[O-])sc2c2cnn(Cc3cccc(N)c3)c(=O)c21 (stereo not shown) [TEPP-46]
- pro-inflammatory cytokine production [1]: only inhibit IL-1β production

- IC50 [3]: 6.72 µM
Compound: c1cc(-c2cnn3cc(-c4ccc(OCCN5CCCCC5)cc4)cnc23)ccn1 [dorsomorphin]

- IC50 [3]: 1.96 µM
Compound: CC(C)[C@H](CO)Nc1nc(Nc2cccc(Cl)c2)c2ncn(C(C)C)c2n1 [purvalanol A]
- IC50 [5]: 2500 nM
